A short description of data set [1]: Stability in CD-1 mouse liver microsome assessed as parent compound remaining at 1 uM measured after 30 mins in presence of NADPH by LC-MS/MS analysis. The settings on record: liver microsomes, read-out: Stabilty. It is filed as ADME. The essentials:
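Liver microsomes (male CD-1 mouse or pooled human), 1 mg/mL protein, compound 1 µM, 37°C with shaking. Started with 1 mM NADPH or run without cofactor. Quenched with ice-cold ACN/MeOH containing internal standard. Parent quantified by LC-MS/MS; 30 min concentration normalised to time zero.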

Data set [2] has as its system Mycobacterium tuberculosis. As to the kind of experiment: Antitubercular activity against Mycobacterium tuberculosis isolate 12525 incubated for 7 days by microplate alamar blue assay. It is filed as functional. The conditions noted are these: isolate 12525, 168 h, time 7 day. In outline:
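MIC determined by microplate alamar blue assay (MABA) following a published protocol.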

The nature of data set [3]: Terminal half life in Balb/c mouse at 25 mg/kg, po by LC-MS/MS analysis. It is filed as ADME, organism-based. The conditions noted are these: in vivo, read-out: beta t1/2 (converted). The essentials:
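Female BALB/c mice, 20-25 g, five per route. Dosed 25 mg/kg p.o. in 0.5% carboxymethyl cellulose or 2.5 mg/kg i.v. in 10% DMSO/saline. Blood sampled 5 min-72 h (p.o.) or 2 min-48 h (i.v.), quantified by LC/MS/MS with ESI+. Parameters by non-compartmental analysis; F = (AUCpo×dose_iv)/(AUCiv×dose_po)×100%.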

Data set [4] can be described thus: Cmax in Balb/c mouse at 25 mg/kg, po by LC-MS/MS analysis. The class given is ADME, organism-based. Also on record: route oral, dose 25 mg/kg. The conditions noted are these: in vivo. The essentials:
(§1)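 Female BALB/c mice (20–25 g), five per route. Oral dose 25 mg/kg in 0.5% carboxymethyl cellulose; i.v. dose 2.5 mg/kg in 10% DMSO/physiological saline. Blood sampled 5 min–72 h after p.o. and 2 min–48 h after i.v. Analyte quantified by LC/MS/MS (ESI positive, C18, isocratic methanol/water). Parameters from non-compartmental analysis.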

Data set [5] in a line: AUC (0 to t) in Balb/c mouse at 25 mg/kg, po by LC-MS/MS analysis. The class given is ADME, organism-based. Also on record: dose 25 mg/kg. The settings on record: in vivo. The essentials:
as §1

A short description of data set [6]: Cmax in Balb/c mouse at 2.5 mg/kg, iv by LC-MS/MS analysis. The class given is ADME, organism-based. On the set-up: route intravenous, dose 2.5 mg/kg. The conditions noted are these: in vivo. In outline:
as §1

Data set [7] is described as follows: AUC (0 to t) in Balb/c mouse at 2.5 mg/kg, iv by LC-MS/MS analysis. It is filed as ADME, organism-based. On the set-up: dose 2.5 mg/kg. The conditions noted are these: in vivo. In outline:
as §1

A short description of data set [8]: MRT (0 to t) in Balb/c mouse at 2.5 mg/kg, iv by LC-MS/MS analysis. It is filed as ADME, organism-based. The conditions noted are these: in vivo. The essentials:
as §1

A short description of data set [9]: Mutagenicity in Salmonella typhimurium TA100 up to 1000 ug measured after 48 to 72 hrs in absence of S9 fraction by Ames test. It is filed as toxicity. The conditions noted are these: salmonella enterica subsp. enterica serovar typhimurium, dose <=1000 µg, time 48-72 hrs. The essentials: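 Mini-Ames test in S. typhimurium TA100, up to 1000 μg/well, DMSO vehicle. Run with 10% S9 mix or PBS in molten top agar on minimal agar, 37 °C for 48-72 h. Revertants counted manually. Positive if revertants rise ≥2-fold over vehicle mean in a dose-related manner.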

Data set [10] has as its target Voltage-gated inwardly rectifying potassium channel KCNH2 (Homo sapiens, UniProt Q12809). As to the kind of experiment: Inhibition of human ERG expressed in HEK293 cells by whole cell manual patch clamp method. The class given is cell-based. The essentials:
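HEK293 cells stably transfected with hERG; currents recorded by whole-cell manual patch clamp at 25 °C, sampled at 10 kHz. Five concentrations (0.3–30 μM) in duplicate for IC50; dofetilide as positive control.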

Data set [11] in a line: Inhibition of human CaV alpha1c/alpha2/delta/beta2a expressed in HEK293 cells measured after 60 mins by fluo-4 AM dye based fluorescence assay. It is filed as cell-based. The conditions noted are these: HEK293, 1 h. In outline:
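HEK-293 cells stably expressing human Cav1.2 (α1c, α2/δ, β2a) plus Kir2.3, seeded 1.2×10^4/well overnight in 1% FBS medium. Loaded with fluo-4 AM (4 μM), probenecid (5 mM) and brilliant black (1 mM) in 2× dye solution, 60 min at 37 °C. Ten concentrations from 1.52 to 30000 nM, duplicate, read on FLIPR (ex 470-495, em 515-575 nm). Inhibition normalised to KCl EC80 and solvent control; IC50 fitted.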

Data set [12] concerns the target T1, Amine oxidase [flavin-containing] A (Homo sapiens, UniProt P21397).
T1 sequence (P21397 whole entry): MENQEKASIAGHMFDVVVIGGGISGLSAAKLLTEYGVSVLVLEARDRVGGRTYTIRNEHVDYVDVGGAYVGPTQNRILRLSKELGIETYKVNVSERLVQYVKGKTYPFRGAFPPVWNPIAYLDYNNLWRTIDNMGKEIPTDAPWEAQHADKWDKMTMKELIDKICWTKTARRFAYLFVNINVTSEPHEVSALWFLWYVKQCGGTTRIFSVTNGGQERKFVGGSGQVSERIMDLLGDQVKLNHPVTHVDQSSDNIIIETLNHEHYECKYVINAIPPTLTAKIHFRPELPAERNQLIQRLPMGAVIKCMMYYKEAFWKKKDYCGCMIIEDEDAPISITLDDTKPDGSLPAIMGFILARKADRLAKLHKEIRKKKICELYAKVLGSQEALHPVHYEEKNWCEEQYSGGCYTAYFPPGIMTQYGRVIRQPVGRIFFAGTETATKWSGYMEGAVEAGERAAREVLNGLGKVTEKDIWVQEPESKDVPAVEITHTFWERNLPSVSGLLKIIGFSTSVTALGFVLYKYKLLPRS
Put plainly: Inhibition of recombinant human MAOA expressed in baculovirus infected insect cells using kynuramine as substrate measured after 20 mins by LC-MS/MS analysis. The essentials:
(§2)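 Recombinant human MAO-A or MAO-B (50 μg/mL) in 100 mM potassium phosphate pH 7.4 with 5 mM MgCl2. Kynuramine substrate at 50 μM (MAO-A) or 25 μM (MAO-B). […] 4-Hydroxyquinoline formation measured by LC-MS/MS versus vehicle; IC50 derived.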

Data set [13] deals with T2, Amine oxidase [flavin-containing] B (Homo sapiens, UniProt P27338).
T2 sequence (P27338 whole entry): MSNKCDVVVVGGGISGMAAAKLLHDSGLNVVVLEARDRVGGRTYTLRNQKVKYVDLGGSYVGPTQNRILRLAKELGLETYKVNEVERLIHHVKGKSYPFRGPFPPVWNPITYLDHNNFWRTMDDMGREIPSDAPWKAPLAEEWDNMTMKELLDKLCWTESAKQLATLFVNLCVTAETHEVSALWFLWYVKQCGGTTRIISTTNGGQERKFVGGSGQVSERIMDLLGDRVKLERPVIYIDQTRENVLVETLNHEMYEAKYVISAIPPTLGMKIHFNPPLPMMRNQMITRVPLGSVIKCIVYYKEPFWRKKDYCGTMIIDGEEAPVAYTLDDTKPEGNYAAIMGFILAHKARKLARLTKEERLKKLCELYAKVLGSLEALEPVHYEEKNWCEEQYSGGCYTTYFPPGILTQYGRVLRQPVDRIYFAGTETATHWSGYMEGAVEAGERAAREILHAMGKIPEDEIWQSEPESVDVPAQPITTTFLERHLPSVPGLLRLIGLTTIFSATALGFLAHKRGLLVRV
Put plainly: Inhibition of recombinant human MAOB expressed in baculovirus infected insect cells using kynuramine as substrate measured after 20 mins by LC-MS/MS analysis. The essentials: as §2

SMILES strings stand for the structures. ≈ marks a conversion by molar mass, not a printed value.

Chain of Voltage-gated inwardly rectifying potassium channel KCNH2 (Q12809 whole entry): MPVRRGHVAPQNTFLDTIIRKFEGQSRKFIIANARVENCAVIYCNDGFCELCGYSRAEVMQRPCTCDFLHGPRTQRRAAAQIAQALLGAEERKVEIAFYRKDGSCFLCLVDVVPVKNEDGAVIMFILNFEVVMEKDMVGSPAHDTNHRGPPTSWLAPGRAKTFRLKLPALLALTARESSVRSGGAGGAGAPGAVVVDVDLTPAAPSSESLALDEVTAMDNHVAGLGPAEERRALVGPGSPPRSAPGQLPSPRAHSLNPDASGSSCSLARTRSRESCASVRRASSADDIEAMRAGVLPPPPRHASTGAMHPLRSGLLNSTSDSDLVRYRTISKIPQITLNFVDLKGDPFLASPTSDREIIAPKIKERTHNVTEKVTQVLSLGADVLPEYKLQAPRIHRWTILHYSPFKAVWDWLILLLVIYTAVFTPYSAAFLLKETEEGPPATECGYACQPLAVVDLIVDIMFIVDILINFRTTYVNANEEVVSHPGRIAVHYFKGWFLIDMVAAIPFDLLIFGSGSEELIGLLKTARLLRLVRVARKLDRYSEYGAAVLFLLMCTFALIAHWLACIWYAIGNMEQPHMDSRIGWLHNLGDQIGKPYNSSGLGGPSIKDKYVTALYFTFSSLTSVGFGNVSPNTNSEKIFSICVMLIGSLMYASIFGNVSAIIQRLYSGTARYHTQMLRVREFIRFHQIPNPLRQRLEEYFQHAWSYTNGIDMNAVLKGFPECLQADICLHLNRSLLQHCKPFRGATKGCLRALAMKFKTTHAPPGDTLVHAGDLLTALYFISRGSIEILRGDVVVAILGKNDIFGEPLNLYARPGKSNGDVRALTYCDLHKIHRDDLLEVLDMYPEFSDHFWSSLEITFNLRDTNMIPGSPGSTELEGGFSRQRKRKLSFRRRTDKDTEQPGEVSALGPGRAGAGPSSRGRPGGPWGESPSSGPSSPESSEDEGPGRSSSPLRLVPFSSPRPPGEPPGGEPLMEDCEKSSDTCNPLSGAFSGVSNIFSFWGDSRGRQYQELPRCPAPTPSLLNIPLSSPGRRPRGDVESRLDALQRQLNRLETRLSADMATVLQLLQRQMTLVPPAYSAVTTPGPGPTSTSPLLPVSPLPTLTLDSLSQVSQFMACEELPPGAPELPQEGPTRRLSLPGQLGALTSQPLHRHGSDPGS

With `CC(=O)NC[C@@H]1OC(=O)N2c3cc(F)c(N4CC[S+]([O-])CC4)cc3OC[C@@H]12`, the remaining at 0.5 h, 1 µM in data set [1] worked out at 100%. This compound also came in with a minimum inhibitory concentration (MIC) in data set [2] of 0.46 µg/mL (≈ 1.16 µM). Also, in data set [3], the half-life is 6.28 h. The Cmax in [4] was 1520 ng/mL; in data set [6] it was 115 ng/mL. The figures for the AUC(0-t) in data set [5] and in data set [7] were 8750 ng·h/mL and 443 ng·h/mL, respectively. The MRT last in data set [8] came out at 3.52 h. In data set [9], the Activity entry was “Non-Toxic”. Also, the half-inhibitory concentration (IC50) in [10] is > 30 µM; in [11], > 30 µM; in data set [12], > 100 µM; in data set [13] it was > 100 µM.
For the compound `CC(=O)NC[C@@H]1OC(=O)N2c3cc(F)c(N4CCSCC4)cc3OC[C@@H]12`, the remaining at 0.5 h, 1 µM in data set [1] turned out to be 48.7%. Further, the minimal inhibitory concentration (MIC) in data set [2] is 0.03 µg/mL (≈ 0.0787 µM). For the same compound, in [3], the half-life was 14.7 h. The peak concentration (Cmax) in data set [4] is 3000 ng/mL; in data set [6], 4200 ng/mL. Besides, the AUC(0-t) amounted to 6480 ng·h/mL in [5] and 1160 ng·h/mL in data set [7]. This compound registered a mean residence time (MRT last) in [8] of 0.54 h. The Activity entry in data set [9] is reported as “Non-Toxic”. Besides, the half-maximal inhibitory concentration (IC50) in data set [10] is > 30 µM; in data set [11], > 30 µM; in data set [12] it was 44.8 µM; in data set [13], 3.2 µM.

Source of the values: ChEMBL document CHEMBL4725282, “Discovery of a Conformationally Constrained Oxazolidinone with Improved Safety and Efficacy Profiles for the Treatment of Multidrug-Resistant Tuberculosis” (J Med Chem, 2020).
